Screens: PubChem, several laboratories
Only some compounds are listed: those with a hit (about 12% of all), similar ones and a draw of the others.
WT yeast gro inh: growth inhibition of WT yeast, mitochondrial fusion screen | mitochondrial fusion phenotypic screen, WT strain | inhibition, % at 10 µM | actives 2.1% (n = 190,000) | AID 1362; in the data active = inhibition above about 58%; tested in S. cerevisiae
Diaph act CS: counter-screen for diaphorase-based assays: diaphorase activators and chemical reducers. Diaphorase/resazurin coupled assay, resorufin fluorescence, 16 min; hits give high values; 1 = vehicle wells, 0 = NADH-free wells. actives 0.005% (n = 190,000). activation factor at 20 µM;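 active = diaphorase activity raised at least twofold by the compound at 20 µM; inactive = activation factor below 2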
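Material: Purified diaphorase enzyme from Clostridium kluyveri | Buffer or medium: 50 mM HEPES pH 7.4 with 4.542 mM MgCl2, 0.005% Tween 20 | Times: 16 min enzyme reaction, ambient temperature | Signal: Red resorufin fluorescence at 544/590 nm excitation/emission | Measure: Increased resorufin signal from activators or reducing compounds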
L major viab: Leishmania major promastigote growth inhibition | Leishmania major promastigotes, resazurin fluorescence viability | inhibition, % at 10 µM | actives 9% (n = 200,000) | AID 1063; in the data active = inhibition above about 50%;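 note: promastigotes grown with compound for 44 hours at 28 °C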
Diaphorase inh: counter-screen for diaphorase-based assays: diaphorase inhibitors and chemical oxidizers | actives 0.69% (n = 190,000) | inhibition, % at 20 µM | diaphorase resazurin-to-resorufin fluorescence, NADH, 16 min; bacterial (C. kluyveri) enzyme, not human;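 active = primary screen inhibition at 20 µM above a set limit, cut at about 50% in these data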
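System: Diaphorase enzyme from Clostridium kluyveri | Amount: Enzyme working solution with 0.14 U/mL diaphorase | Benchmarks: No-NADH positive control and DMSO neutral control | Signal: Fluorescence of resorufin formed from resazurin, Ex 544/Em 590 nm | Schedule: 16-min room-temperature incubation before reading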
Cl transport mod: KCC2 (human) Cl- transport modulation | KCC2 cells, thallium flux FluoZin-2 fluorescence | B-score of Tl+ flux slope (higher = more flux/activation; lower = inhibition) at 10 µM | actives 2.2% (n = 190,000);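 active = thallium flux slope and its plate-corrected score both differing from the plate sample mean at a set confidence after two filtering rounds, in either direction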;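 note: slope of fluorescence scaled to starting intensity during 10 to 20 s after thallium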
ROMK primary: modulators of human ROMK potassium channel; Tet-inducible ROMK, thallium flux fluorescence; actives lie on both sides; B-score at 10 µM; actives 2% (n = 130,000);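 active = signal ratio slope over the read window, or its plate-corrected B-score, at least 3 SD from the plate mean, either direction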;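 note: B-score of the F/F0 ratio slope over 7 to 12 s after thallium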
Each line names hits and unclear results; the compound was inactive in the other large screens.

CCC1CCCCN1C(=S)Nc1cccc(S(=O)(=O)N(C)C)c1 (stereo not given)	none
O=C(Nc1ccc2nc(-c3cccnc3)[nH]c2c1)C1CCCCC1	L major viab 68.0
O=C(NCc1ccco1)/C(=C/c1cccnc1)NC(=O)c1cccc(Br)c1	none
COC(=O)c1ccccc1NC(=O)CSc1nnc(-c2cccnc2)n1C	none (no result: Cl transport mod)
CC1CCc2c(C(=O)Oc3cccc(-n4cnnn4)c3)csc2C1 (stereo not given)	WT yeast gro inh 61 (no result: Cl transport mod)
CCOC(=O)C1=C(CC)Nc2ccccc2N=C1NC(=O)Nc1ccc(Cl)c(Cl)c1	L major viab 96.9
CSCCC(NC(=O)c1ccoc1C)C(=O)O (stereo not given)	L major viab 65
CCOC(=O)c1sc2nc(CSc3ccccc3)nc(N3CCC(C(N)=O)CC3)c2c1C	WT yeast gro inh 71.0
COc1ccc(OC)c(NC2c3ccccc3C(=O)N2c2cccnc2)c1 (stereo not given)	none (no result: Cl transport mod, ROMK primary)
Cc1ccc(S(=O)(=O)N2CCN(c3nc(C)c4c(c3C#N)CC(C)(C)OC4)CC2)cc1	none
CCOC(=O)N1CCN(CC(O)COc2ccc(C)cc2C(C)(C)C)CC1 (stereo not given)	L major viab 98
Cc1cccc(C(=O)N2CCN(Cc3ccc4c(c3)OCO4)CC2)c1	none (no result: ROMK primary)
COCC(C)NC(=S)NCCc1ccc(Cl)cc1Cl (stereo not given)	WT yeast gro inh 61
CCN(CC)c1ccc(NC(=O)Nc2ccccc2C(F)(F)F)cc1	WT yeast gro inh 63 (no result: ROMK primary)
CSc1nc2ccc3nc(NC(=O)C4COc5ccccc5O4)sc3c2s1 (stereo not given)	L major viab 78 (no result: ROMK primary)
C[C@@H]1CN(c2c(F)c(N)c3c(=O)c(C(=O)O)cn(C4CC4)c3c2F)C[C@H](C)N1	none (no result: L major viab, ROMK primary)
COc1ccccc1NC(=O)c1ccc(NC(=O)CN(C)Cc2ccccc2F)cc1	none
CC(C(=O)Nc1cccc(Br)c1)c1ccc([N+](=O)[O-])cc1 (stereo not given)	L major viab 51.2 (no result: ROMK primary)
COc1ccccc1Cn1c(=O)c2ccccc2n2c(SCc3csc(C)n3)nnc12	none (no result: ROMK primary)
Cc1cc(Cl)ccc1Oc1ccc(C(N)=O)cc1[N+](=O)[O-]	none
Cc1onc(-c2ccccc2Cl)c1C(=O)N1CCc2ccccc2C1	L major viab 96
COCCCn1c(=O)/c(=C\c2ccc(OC(F)F)c(OC)c2)s/c1=C(/C#N)C(=O)NCCOC	none (no result: WT yeast gro inh, Diaph act CS, L major viab, Diaphorase inh, ROMK primary)
Cc1ccc(F)cc1NC(=S)NCCc1ccccc1	none
CC(=O)N(Cc1cccnc1)c1cccc(-c2nc3ccccc3s2)c1	L major viab 100 (no result: Cl transport mod, ROMK primary)
O=C(COC(=O)/C=C/C(=O)N1CCN(c2ccccc2)CC1)NC(c1ccccc1)c1ccccc1	none
Cc1ccc(-n2cc(-c3ccccc3)c3c(N4CCN(C)CC4)ncnc32)cc1	WT yeast gro inh 62.0
O=C(c1cccnc1)N(Cc1ccccc1)c1ccccc1	none (no result: Cl transport mod)
O=C(CSc1nc2ccccc2s1)NNC(=S)Nc1ccc(Cl)cc1	none (no result: ROMK primary)
Cc1ccccc1CN(C)CC(=O)Nc1ccccc1-c1ccccc1	WT yeast gro inh 79
Cc1ccc(NC(=O)NCc2ccc3c(c2)OCO3)cc1C	none
FC(F)c1nc2ccccc2[nH]1	none (no result: ROMK primary)
COc1ccc(-c2cc(C(F)(F)F)n3ncc(C(=O)N(C)Cc4ccccc4)c3n2)cc1	none
O=C(Nc1ncc(Cc2ccc(C(F)(F)F)cc2)s1)c1ccc(-c2cccc([N+](=O)[O-])c2)o1	L major viab 90 (no result: ROMK primary)
CCCNC(=O)CN(C)S(=O)(=O)c1ccc(F)cc1	L major viab 64
C=C1CCN([C@H](C(=O)NCc2ccc(OC)cc2)C(C)C)S(=O)(=O)c2ccccc21	none (no result: WT yeast gro inh, Diaph act CS, L major viab, Diaphorase inh, ROMK primary)
CC(CC(=O)Nc1ccc(Cl)c([N+](=O)[O-])c1)c1ccccc1 (stereo not given)	WT yeast gro inh 80
COc1cc(OC)cc(-c2nnc(Nc3nc4c(F)cccc4s3)o2)c1	Cl transport mod 9.1
CC1CCCC(NC(=O)CCNS(=O)(=O)c2ccc(Br)cc2)C1C (stereo not given)	none (no result: ROMK primary)
OCCNc1nc(Nc2ccccc2)nc2ccccc12	L major viab 99.7
